Results: ChEMBL document CHEMBL5154895, “Mechanistic Studies and In Vivo Efficacy of an Oxadiazole-Containing Antibiotic” (J Med Chem, 2022)
≈ marks a conversion by molar mass, not a printed value. Calls of active or inactive are those of the source. No cut-off for these calls is given here.

Key:
Staphylococcus aureus [1] = experiment: Upregulation of peptidase M23 protein expression in Staphylococcus aureus assessed as log2 of fold change in protein level measured after 2 hrs by LC-MS/MS analysis relative to control; type: functional
Procedure, shortened: (§1)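 S. aureus ATCC 25923 at OD600 0.6 exposed to compound or DMSO control for 2 h at 37°C, normalized to OD600 1.1 and PBS-washed. Cells were pressure-cycling lysed in 100 mM ammonium bicarbonate, and 50 μg protein was acetone-precipitated, reduced and alkylated, then Trypsin/Lys-C digested and C18-desalted. About 1 μg peptides went to LC-MS/MS. Label-free quantitation kept proteins present in all 3 samples, filtered at p <0.05.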

Streptococcus pneumoniae = experiment: Antibacterial activity against cephalosporin-resistant Streptococcus pneumoniae ATCC 51916 assessed as inhibition of bacterial growth incubated for 18 to 20 hrs by broth microdilution method; type: functional; conditions: time 18-20 hrs
Procedure, shortened: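 Broth microdilution per CLSI. S. pneumoniae was diluted to about 5×10^5 CFU/mL in TSB and incubated with serial dilutions of agent at 37 °C for 18–20 h under 5% CO2. MIC was read visually as the lowest concentration completely inhibiting growth.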

Staphylococcus aureus [2] = experiment: Antibacterial activity against methicillin-sensitive Staphylococcus aureus ATCC 6538 assessed as inhibition of bacterial growth incubated for 18 to 20 hrs by broth microdilution method; type: functional; conditions: time 18-20 hrs
Procedure, shortened: (§2)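 Broth microdilution per CLSI. Inoculum was set to 0.5 McFarland and diluted in CAMHB to about 5×10^5 CFU/mL. Serial dilutions of agent were incubated aerobically at 37 °C for 18–20 h. MIC was read visually as the lowest concentration with complete growth inhibition.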

Staphylococcus aureus [3] = experiment: Antibacterial activity against methicillin-resistant Staphylococcus aureus NRS119 assessed as inhibition of bacterial growth incubated for 18 to 20 hrs by broth microdilution method; type: functional; conditions: time 18-20 hrs; procedure, shortened: as §2
Staphylococcus aureus [4] = experiment: Antibacterial activity against vancomycin-resistant Staphylococcus aureus 9 assessed as inhibition of bacterial growth incubated for 18 to 20 hrs by broth microdilution method; type: functional; conditions: time 18-20 hrs; procedure, shortened: as §2
Streptococcus pyogenes = experiment: Antibacterial activity against Streptococcus pyogenes MGAS 9882 assessed as inhibition of bacterial growth incubated for 18 to 20 hrs by broth microdilution method; type: functional; conditions: time 18-20 hrs
Procedure, shortened: (§3)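 Broth microdilution with a 0.5 McFarland inoculum diluted in tryptic soy broth to about 5 × 10^5 CFU/mL. Serial compound dilutions incubated aerobically at 37° C for 18–20 hours. MIC read visually as the lowest concentration with no growth.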

Enterococcus faecium = experiment: Antibacterial activity against vancomycin-resistant Enterococcus faecium ATCC 700221 assessed as inhibition of bacterial growth incubated for 18 to 20 hrs by broth microdilution method; type: functional; conditions: time 18-20 hrs
Procedure, shortened: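 Broth microdilution per CLSI. Enterococci were diluted to about 5×10^5 CFU/mL in TSB and incubated aerobically with serial dilutions of agent at 37 °C for 18–20 h. MIC was read visually as the lowest concentration with no visible growth.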

Listeria monocytogenes = experiment: Antibacterial activity against Listeria monocytogenes ATCC 19111 assessed as inhibition of bacterial growth incubated for 18 to 20 hrs by broth microdilution method; type: functional; conditions: time 18-20 hrs; procedure, shortened: as §3
Staphylococcus aureus [5] = experiment: Downregulation of PyrF protein expression in Staphylococcus aureus assessed as log2 of fold change in protein level measured after 2 hrs by LC-MS/MS analysis relative to control; type: functional
Procedure, shortened: (§4)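 S. aureus ATCC 25923 at OD600 0.6 was treated with compound or DMSO for 2 h at 37 °C, normalised to OD600 1.1, and washed in PBS. Cells were pressure-lysed in 100 mM ammonium bicarbonate, then acetone-precipitated, reduced with DTT, alkylated with iodoacetamide, and digested with trypsin/Lys-C. Peptides were desalted and run on LC-MS/MS. Label-free quantitation used proteins present in all 3 samples, filtered at p<0.05 against DMSO.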

Staphylococcus aureus [6] = experiment: Downregulation of Als protein expression in Staphylococcus aureus assessed as log2 of fold change in protein level measured after 2 hrs by LC-MS/MS analysis relative to control; type: functional; procedure, shortened: as §4
Staphylococcus aureus [7] = experiment: Upregulation of IsdI protein expression in Staphylococcus aureus assessed as log2 of fold change in protein level measured after 2 hrs by LC-MS/MS analysis relative to control; type: functional; procedure, shortened: as §1
Mus musculus = experiment: Acceleration of wound healing in methicillin-resistant Staphylococcus aureus USA300 infected in Balb/c mouse model assessed as reduction in pro-inflammatory cytokines level in skin wounds administered topically twice daily 2 days post infection and measured after 5 days post compound treatment; type: functional, organism-based; conditions: time 5.0 day
Procedure, shortened: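 Mice had two 6-mm dorsal excisional wounds, each infected with 20 μL of 4.2×10^9 CFU/mL MRSA USA300 and covered with Tegaderm. Treatment began 2 days after infection (n=5 per group): 2% compound in petroleum jelly applied topically twice daily for 5 days. Right-wound homogenates in PBS were centrifuged, supernatants pooled per group, and protein normalised by BCA. Cytokines were measured by mouse cytokine array (pg/mL).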

Staphylococcus aureus [8] = experiment: Downregulation of aureolysin protein expression in Staphylococcus aureus measured after 2 hrs by LC-MS/MS analysis; type: functional; procedure, shortened: as §4
Staphylococcus aureus [9] = experiment: Upregulation of 23S rRNA (pseudouridine(1915)-N(3))-methyltransferase RImH expression in Staphylococcus aureus measured after 2 hrs by LC-MS/MS analysis; type: functional; procedure, shortened: as §1
Staphylococcus aureus [10] = experiment: Upregulation of acyl phosphatase expression in Staphylococcus aureus measured after 2 hrs by LC-MS/MS analysis; type: functional; procedure, shortened: as §1
Staphylococcus aureus [11] = experiment: Upregulation of siderophore biosynthesis protein SbnC expression in Staphylococcus aureus measured after 2 hrs by LC-MS/MS analysis; type: functional; procedure, shortened: as §1
Staphylococcus aureus [12] = experiment: Upregulation of ribonuclease HIII expression in Staphylococcus aureus measured after 2 hrs by LC-MS/MS analysis; type: functional; procedure, shortened: as §1
Staphylococcus aureus [13] = experiment: Upregulation of siderophore biosynthesis protein SbnF in Staphylococcus aureus measured after 2 hrs by LC-MS/MS analysis; type: functional; procedure, shortened: as §1
Staphylococcus aureus [14] = experiment: Downregulation of glycero-phosphodiester phosphodiesterase protein expression in Staphylococcus aureus measured after 2 hrs by LC-MS/MS analysis; type: functional; procedure, shortened: as §4
Staphylococcus aureus [15] = experiment: Downregulation of oxidoreductase protein expression in Staphylococcus aureus measured after 2 hrs by LC-MS/MS analysis; type: functional; procedure, shortened: as §1
Staphylococcus aureus [16] = experiment: Downregulation of carboxylesterase protein expression in Staphylococcus aureus measured after 2 hrs by LC-MS/MS analysis; type: functional; procedure, shortened: as §4
Staphylococcus aureus [17] = experiment: Downregulation of MAP domain-containing protein expression in Staphylococcus aureus measured after 2 hrs by LC-MS/MS analysis; type: functional; procedure, shortened: as §4
Staphylococcus aureus [18] = experiment: Downregulation of protein EssC expression in Staphylococcus aureus measured after 2 hrs by LC-MS/MS analysis; type: functional; procedure, shortened: as §1
Staphylococcus aureus [19] = experiment: Downregulation of nitrite reductase (NAD(P)H) small subunit protein expression in Staphylococcus aureus measured after 2 hrs by LC-MS/MS analysis; type: functional; procedure, shortened: as §1
Staphylococcus aureus [20] = experiment: Downregulation of multifunctional 2,3-cyclic-nucleotide 2-phosphodiesterase/5-nucleotidase/3-nucleotidase protein expression in Staphylococcus aureus measured after 2 hrs by LC-MS/MS analysis; type: functional; procedure, shortened: as §1
Staphylococcus aureus [21] = experiment: Downregulation of holo-ACP synthase protein expression in Staphylococcus aureus measured after 2 hrs by LC-MS/MS analysis; type: functional; procedure, shortened: as §4
Staphylococcus aureus [22] = experiment: Downregulation of membrane protein expression in Staphylococcus aureus measured after 2 hrs by LC-MS/MS analysis; type: functional; procedure, shortened: as §1
[23] = In vivo antibacterial activity against methicillin-resistant Staphylococcus aureus USA300 infected in Balb/c mouse model assessed as reduction in bacterial infection in skin wounds administered topically twice daily 2 days post infection and measured after 5 days post compound treatment by CFU counting; parameters: scale not given: the % may be the effect or the level left; conditions: time 5 day

## CC1CC(C)CN(S(=O)(=O)c2ccc(C(=O)Nc3nnc(-c4ccc(C(F)(F)F)cc4)o3)cc2)C1 (stereo not drawn)
Staphylococcus aureus [1]
  log2FC: 2
Streptococcus pneumoniae
  MIC: 0.06 µg/mL (≈ 0.118 µM)
Staphylococcus aureus [2]
  MIC: 0.25 µg/mL (≈ 0.492 µM)
Staphylococcus aureus [3]
  MIC: 0.25 µg/mL (≈ 0.492 µM)
Staphylococcus aureus [4]
  MIC: 0.25 µg/mL (≈ 0.492 µM)
Streptococcus pyogenes
  MIC: 0.06 µg/mL (≈ 0.118 µM)
Enterococcus faecium
  MIC: 0.25 µg/mL (≈ 0.492 µM)
Listeria monocytogenes
  MIC: 0.06 µg/mL (≈ 0.118 µM)
Staphylococcus aureus [5]
  log2FC: -2.2
Staphylococcus aureus [6]
  log2FC: -2.7
Staphylococcus aureus [7]
  log2FC: 3.2
Mus musculus
  Activity: Active
Staphylococcus aureus [8]
  Activity: Active
Staphylococcus aureus [9]
  Activity: Active
Staphylococcus aureus [10]
  Activity: Active
Staphylococcus aureus [11]
  Activity: Active
Staphylococcus aureus [12]
  Activity: Active
Staphylococcus aureus [13]
  Activity: Active
Staphylococcus aureus [14]
  Activity: Active
Staphylococcus aureus [15]
  Activity: Active
Staphylococcus aureus [16]
  Activity: Active
Staphylococcus aureus [17]
  Activity: Active
Staphylococcus aureus [18]
  Activity: Active
Staphylococcus aureus [19]
  Activity: Active
Staphylococcus aureus [20]
  Activity: Active
Staphylococcus aureus [21]
  Activity: Active
Staphylococcus aureus [22]
  Activity: Active
[23]
  Activity: 93.8%
